PHOSPHO1 block: PHOSPHO1 (human) inhibition. Q8TCT1. recombinant PHOSPHO1, absorbance phosphatase assay. inhibition, % at 13.3 µM. 290,000 tested, 1.1% active; in the data active = inhibition above about 60%
VIM-2 inhibitor: blocks Pseudomonas aeruginosa VIM-2 metallo-beta-lactamase | purified VIM-2, nitrocefin hydrolysis, epi-absorbance fluorescence | inhibition, % at 5.6 µM | 290,000 tested, 0.89% active;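 active = inhibition above the mean of all tested compounds plus 3 SD, cutoff set per screening run, cut at about 7.5% in these data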;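 note: red hydrolysis product quenches plate fluorescence so inhibitors raise well fluorescence; 0% = enzyme with DMSO and 100% = DMSO without enzyme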
ASAP1 GAP inh: inhibitors of human ASAP1 ArfGAP activity; inhibition, % at 16.5 µM; 360,000 tested, 0.19% active; ASAP1-stimulated ARF1 GTP hydrolysis, GDP FP detection; in the data active = inhibition above about 25%;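 note: 0% = vehicle with enzyme and substrate and 100% = no enzyme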
Target sequence (Q9ULH1 325-724 limits assumed): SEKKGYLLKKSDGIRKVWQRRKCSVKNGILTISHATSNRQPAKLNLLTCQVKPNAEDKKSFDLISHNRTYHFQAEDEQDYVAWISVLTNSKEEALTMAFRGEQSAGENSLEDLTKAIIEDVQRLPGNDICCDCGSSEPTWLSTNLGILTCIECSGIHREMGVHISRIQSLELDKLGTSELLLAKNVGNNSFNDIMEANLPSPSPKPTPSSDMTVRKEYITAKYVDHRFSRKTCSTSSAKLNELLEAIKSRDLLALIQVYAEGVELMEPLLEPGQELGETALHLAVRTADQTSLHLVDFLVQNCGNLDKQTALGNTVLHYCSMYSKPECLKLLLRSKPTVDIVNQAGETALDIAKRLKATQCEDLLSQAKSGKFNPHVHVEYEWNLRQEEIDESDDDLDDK
ARFGAP1 inhibitor: rat ARFGAP1 inhibition; inhibition, % at 16.5 µM; AID 651572; Arfgap1-stimulated ARF1 GTP hydrolysis, GDP FP detection; Q62848; 360,000 tested, 0.26% active;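 active = inhibition above a per-plate limit, mean inhibition of low control wells plus 3 SD, cut at about 25% in these data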;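 note: 0% = DMSO wells with enzyme and 100% = wells lacking Arfgap1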
Target sequence (Q62848 1-136 limits assumed): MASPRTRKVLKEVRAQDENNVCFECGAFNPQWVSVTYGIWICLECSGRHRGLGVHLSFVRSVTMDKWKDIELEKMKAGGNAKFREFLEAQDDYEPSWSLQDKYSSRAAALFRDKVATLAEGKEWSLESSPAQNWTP
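System: truncated rat Arfgap1 GAP domain / Benchmarks: high control wells lacking Arfgap1, low control full reaction with DMSO / Times: compound-enzyme preincubation 20 min, reaction 120 min, detection 60 min, 25 °C / Repeats: one replicate per compound / Also added: human ARF1(Δ1-17)-GTP substrate / Measured by: Tracer-displacement fluorescence polarization with EDTA stop, 620/688 nm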
Calb FLC: C. albicans growth modulation with fluconazole; C. albicans CaCi-2 (fluconazole-resistant clinical isolate) + fluconazole, Alamar Blue growth, 48 h; growth inhibition, % (test concentration not listed); 300,000 tested, 0.57% active; AID 1979;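 active = growth inhibition above about 58% in most replicates, limit read from the data, passing the limit was not always enough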;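 note: all wells also contain fluconazole at 8 µg/ml as a sub-toxic cotreatment; 0% = median of DMSO wells and 100% = median of geldanamycin control wells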
IMP-1 inh-1: inhibitors of Pseudomonas aeruginosa IMP-1 metallo-beta-lactamase; purified IMP-1, nitrocefin hydrolysis, epi-absorbance fluorescence; inhibition, % at 5.6 µM; 290,000 tested, 0.45% active; AID 1556;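 active = inhibition above the mean plus 3 SD of all compounds in the same screening run, cut at about 4.5% in these data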;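 note: 0% = IMP-1 with DMSO and 100% = DMSO wells lacking enzyme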
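System: purified IMP-1; amount: IMP-1 0.2 nM before substrate addition; compound: single dose, 5.6 µM; times: 25 °C, 15 min preincubation, 25 min reaction; signal: Epi-absorbance via hydrolysed-nitrocefin quenching of white-plate fluorescence, 480/530 nm, EDTA stop; benchmarks: DMSO with and without IMP-1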
IMP-1 inh-2: IMP-1 inhibition, counter-screen for VIM-2 inhibitors. shares compounds with VIM-2 inhibitor. 1,300 tested, under 10 active. purified IMP-1, nitrocefin hydrolysis, epi-absorbance fluorescence. inhibition, % at 5.6 µM; call rule not given here;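 note: 0% = enzyme with vehicle and 100% = vehicle without enzyme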
VIM-2 FRET ctr: inhibits VIM-2 in FRET assay to exclude epi-absorbance artifacts | shares compounds with VIM-2 inhibitor | inhibition, % at 5.6 µM | 1,300 tested, 23% active | purified VIM-2, CCF2 FRET substrate hydrolysis;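 active = inhibition above the mean of all tested compounds plus 3 SD, cut at about 19% in these data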;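 note: 0% = VIM-2 plus DMSO and 100% = no enzyme wells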
TEM-1 inh: blocks E. coli TEM-1 beta-lactamase in VIM-2 selectivity screen; shares compounds with VIM-2 inhibitor; Purified TEM-1, nitrocefin hydrolysis, epi-absorbance fluorescence; inhibition, % at 5.6 µM; 1,300 tested, 3% active; AID 1866;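 active = inhibition above that campaign's mean inhibition plus 3 SD, cut at about 0.46% in these data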;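 note: 0% = TEM-1 with DMSO and 100% = TEM-1 with 100 µM potassium clavulanate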
VIM-2 inh conf: confirmation of P. aeruginosa VIM-2 metallo-beta-lactamase inhibitors | inhibition, % at 5.6 µM | shares compounds with VIM-2 inhibitor | AID 2187 | purified VIM-2, nitrocefin hydrolysis, epi-absorbance | 1,300 tested, 96% active;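 active = inhibition of the VIM-2 beta-lactamase enzyme above about 11% from the earlier first-round screen, limit read from the data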;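 note: 0% = VIM-2 with DMSO and 100% = buffer wells without enzyme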
Starred values were filed as active, the others as inactive; . = no result given. An excerpt weighted towards active compounds, which were near 2.6% of everything screened.

SMILES	PHOSPHO1 block	VIM-2 inhibitor	ASAP1 GAP inh	ARFGAP1 inhibitor	Calb FLC	IMP-1 inh-1	IMP-1 inh-2	VIM-2 FRET ctr	TEM-1 inh	VIM-2 inh conf
O=C(CCn1cnc2ccccc21)N=Nc1c(O)[nH]c2ccccc12	37	36*	-2	11	-14	-4	-5	-8	-7	53*
Oc1cccc(-n2nnnc2SCc2ccccc2F)c1	24	-2	14	17	14	-2	.	.	.	.
O=C1c2ccccc2C(=O)N1c1cccc2cccnc12	-7	14*	-2	4	-5	-3	-3	-1	-3	3
Cc1ccc(-c2n[nH]c(=S)n2Cc2ccccc2)cc1	100*	12*	8	11	6	0	-3	29*	-10	16*
COC1=CC(=O)OC(c2ccccc2)C1 (configuration not stated)	.	.	-8	-2	.	.	.	.	.	.
COC(=O)/C=C1\OCc2cc(OC)c(OC)cc21	.	.	-13	2	.	.	.	.	.	.
O=C1C(=Cc2ccco2)C(=O)c2ccccc21	-4	31*	0	-3	-3	-1	-3	-4	-10	4
O=C(NCc1ccncc1)C(=O)N/N=C/c1ccccc1OCc1ccccc1	-10	-4	5	-7	-12	-4	.	.	.	.
O=C(Nc1ccccc1C(=O)Nc1ccncc1)c1cccc([N+](=O)[O-])c1	40	13*	-8	2	7	-1	-3	-11	-5	25*
ClC(Cl)(Cl)c1nc(N/N=C/c2ccncc2)c2ccccc2n1	17	34*	7	15	40	-4	-3	-4	-6	65*
CCN(CC)CCNC(=O)c1ccc2c(c1NCCO)C(=O)c1ccccc1C2=O	7	14*	6	9	-4	-1	-5	2	-8	20*
COc1ccc(Cl)cc1NC(=O)Cn1c(=O)oc2ccccc21	33	0	2	21	-5	-1	.	.	.	.
Cc1ccc([N+](=O)[O-])cc1CN1CCN(c2ncc(Cc3ccccc3)cn2)CC1	.	.	-5	-7	.	.	.	.	.	.
[O-]c1n[n+](-c2ccc(Cl)cc2Cl)cc2ccccc12	43	0	-17	10	0	-4	.	.	.	.
O=C(O)c1ccccc1/C=N/n1c(C2CCCCC2)n[nH]c1=S	-111	15*	-2	3	-1	-2	-2	32*	-6	21*
C=CCn1c(=O)[nH]c2nc3cc(N=CN(C)C)c(C)cc3nc2c1=O	42	5	6	-9	0	2	.	.	.	.
Cc1cc(NCCOCCO)n2c(nc3ccccc32)c1C#N	37	33*	4	8	7	-3	-4	-9	-4	50*
CCSc1nnc2ccc(-c3ccc(OC)c(OC)c3)nn12	26	31*	1	6	-2	-4	-4	1	-8	44*
CC1CCCC(C)N1C(=O)c1ccccc1 (configuration not stated)	.	.	5	13	.	.	.	.	.	.
CCN1CCN(c2nnc(-c3ccccc3)c3ccccc23)CC1	39	0	2	15	-19	-2	.	.	.	.
C[C@H](O)[C@@H]1C(=O)N2CCc3c([nH]c4c(-c5ccccc5)cccc34)[C@@H]2C[C@@H]1N(C)C(=O)NC1CCCCC1	.	.	10	6	.	.	.	.	.	.

From PubChem BioAssay
